Results from ChEMBL document CHEMBL5104202, “Structure-Uptake Relationship Studies of Oxazolidinones in Gram-Negative ESKAPE Pathogens” (J Med Chem, 2022).
≈ marks a conversion by molar mass, not a printed value.

Key:
Acinetobacter baumannii [1] = test: Antibacterial activity against efflux pump lacking Acinetobacter baumannii assessed as inhibition of bacterial growth; assay type: functional, organism-based
Acinetobacter baumannii [2] = test: Antibacterial activity against efflux pump lacking/recombinant OM pore producing Acinetobacter baumannii assessed as inhibition of bacterial growth; assay type: functional, organism-based
Acinetobacter baumannii [3] = test: Antibacterial activity against recombinant OM pore producing Acinetobacter baumannii assessed as inhibition of bacterial growth; assay type: functional, organism-based
Acinetobacter baumannii [4] = test: Antibacterial activity against wild type Acinetobacter baumannii assessed as inhibition of bacterial growth; assay type: functional, organism-based
Escherichia coli [5] = test: Antibacterial activity against wild type Escherichia coli assessed as inhibition of bacterial growth; assay type: functional, organism-based
Escherichia coli [6] = test: Antibacterial activity against recombinant OM pore producing Escherichia coli assessed as inhibition of bacterial growth; assay type: functional, organism-based
Escherichia coli [7] = test: Antibacterial activity against efflux pump lacking Escherichia coli assessed as inhibition of bacterial growth; assay type: functional, organism-based
Escherichia coli [8] = test: Antibacterial activity against efflux pump lacking/recombinant OM pore producing Escherichia coli assessed as inhibition of bacterial growth; assay type: functional, organism-based
Pseudomonas aeruginosa [9] = test: Antibacterial activity against wild type Pseudomonas aeruginosa assessed as inhibition of bacterial growth; assay type: functional, organism-based
Pseudomonas aeruginosa [10] = test: Antibacterial activity against recombinant OM pore producing Pseudomonas aeruginosa assessed as inhibition of bacterial growth; assay type: functional, organism-based
Pseudomonas aeruginosa [11] = test: Antibacterial activity against efflux pump lacking Pseudomonas aeruginosa assessed as inhibition of bacterial growth; assay type: functional, organism-based
Pseudomonas aeruginosa [12] = test: Antibacterial activity against efflux pump lacking/recombinant OM pore producing Pseudomonas aeruginosa assessed as inhibition of bacterial growth; assay type: functional, organism-based
Acinetobacter baumannii [13] = test: Antibacterial activity against efflux pump lacking/recombinant OM pore producing Acinetobacter baumannii incubated for 24 hrs by twofold serial dilution method; assay type: functional
Summary of the method: (§1)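 MICs by twofold serial dilution in 96-well plates from 10 mM DMSO stocks. Cultures grown in the indicated media; for E. coli, A. baumannii and P. aeruginosa, inducers were 0.1% arabinose, 1% arabinose and 0.1 mM IPTG respectively.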

Escherichia coli [14] = test: Antibacterial activity against efflux pump lacking/recombinant OM pore producing Escherichia coli incubated for 24 hrs by twofold serial dilution method; assay type: functional
Summary of the method: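 E. coli efflux-knockout/hyperporinated strain grown in M9 medium with 50 mM MOPS (pH 7.2) and 0.2% xylose. OM pore induced with 0.1% arabinose. Compounds come from 10 mM DMSO stocks and are twofold serially diluted in 96-well plates.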

Pseudomonas aeruginosa [15] = test: Antibacterial activity against efflux pump lacking/recombinant OM pore producing Pseudomonas aeruginosa incubated for 24 hrs by twofold serial dilution method; assay type: functional; summary of the method: as §1
Escherichia coli [16] = test: Antibacterial activity against Escherichia coli SQ110 DTC G2032A incubated for 24 hrs by twofold serial dilution method; assay type: functional
Summary of the method: (§2)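 E. coli SQDTC (TolC-deficient, single rRNA operon) carrying LZD-resistant 23S rRNA substitutions. Compounds come from 10 mM DMSO stocks and are twofold serially diluted in 96-well plates.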

Staphylococcus aureus = test: Antibacterial activity against Staphylococcus aureus ATCC 25923 incubated for 24 hrs by twofold serial dilution method; assay type: functional; summary of the method: as §1
Escherichia coli [17] = test: Antibacterial activity against Escherichia coli SQ110 DTC incubated for 24 hrs by twofold serial dilution method; assay type: functional; summary of the method: as §1
Escherichia coli [18] = test: Antibacterial activity against Escherichia coli SQ110 incubated for 24 hrs by twofold serial dilution method; assay type: functional; summary of the method: as §1
Escherichia coli [19] = test: Antibacterial activity against Escherichia coli SQ110 DTC C2610A incubated for 24 hrs by twofold serial dilution method; assay type: functional; summary of the method: as §2

SMILES	IC50 (Acinetobacter baumannii [1])	IC50 (Acinetobacter baumannii [2])	IC50 (Acinetobacter baumannii [3])	IC50 (Acinetobacter baumannii [4])	IC50 (Escherichia coli [5])	IC50 (Escherichia coli [6])	IC50 (Escherichia coli [7])	IC50 (Escherichia coli [8])	IC50 (Pseudomonas aeruginosa [9])	IC50 (Pseudomonas aeruginosa [10])	IC50 (Pseudomonas aeruginosa [11])	IC50 (Pseudomonas aeruginosa [12])	MIC (Acinetobacter baumannii [13])	MIC (Escherichia coli [14])	MIC (Pseudomonas aeruginosa [15])	MIC (Escherichia coli [16])	MIC (Staphylococcus aureus)	MIC (Escherichia coli [17])	MIC (Escherichia coli [18])	MIC (Escherichia coli [19])
O=C1O[C@@H](CO)CN1c1ccc(-c2ccc(C(F)(F)F)cc2)c(F)c1	8 µM	3.9 µM	41.1 µM	> 100 µM	88.8 µM	35.3 µM	4.1 µM	2.9 µM	> 100 µM	> 100 µM	8 µM	1.4 µM	6.25 µM	> 100 µM	> 100 µM	> 100 µM	3.12 µM (≈ 1.11 µg/mL)	25 µM (≈ 8.88 µg/mL)	100 µM (≈ 35.5 µg/mL)	> 100 µM
C[n+]1cccc(-c2ccc(-c3ccc(N4C[C@H](CO)OC4=O)cc3F)cc2)c1	29.7 µM	12.6 µM	13.9 µM	> 100 µM	98.4 µM	7.8 µM	1.2 µM	2.1 µM	> 100 µM	28.1 µM	29.7 µM	18.1 µM	25 µM	25 µM	25 µM	50 µM	12.5 µM	12.5 µM	> 100 µM	25 µM
O=C1O[C@@H](CO)CN1c1ccc(-c2cccc3cc[nH]c23)c(F)c1	64.4 µM	62.1 µM	> 100 µM	> 100 µM	77 µM	19.5 µM	21.6 µM	7.2 µM	> 100 µM	> 100 µM	> 100 µM	> 100 µM								
O=C1O[C@@H](CO)CN1c1ccc(C#CCO)c(F)c1	> 100 µM	> 100 µM	> 100 µM	> 100 µM	> 100 µM	> 100 µM	84 µM	43.6 µM	> 100 µM	> 100 µM	> 100 µM	> 100 µM								
COc1ccc(CN)cc1OCC#Cc1ccc(N2C[C@H](CO)OC2=O)cc1F	> 100 µM	> 100 µM	> 100 µM	> 100 µM	> 100 µM	> 100 µM	> 100 µM	> 100 µM	> 100 µM	> 100 µM	> 100 µM	> 100 µM								
CC(=O)OCC#Cc1ccc(N2C[C@H](CO)OC2=O)cc1F	> 100 µM	> 100 µM	> 100 µM	> 100 µM	> 100 µM	44.4 µM	72.4 µM	39.7 µM	> 100 µM	> 100 µM	> 100 µM	> 100 µM								
N=C(N)NCc1ccc(-c2ccc(N3C[C@H](CO)OC3=O)cc2F)cc1	67.8 µM	32.5 µM	65.9 µM	> 100 µM	> 100 µM	56.1 µM	63.8 µM	55.7 µM	> 100 µM	> 100 µM	12 µM	25.7 µM								
CNC(=O)NCC#Cc1ccc(N2C[C@H](CO)OC2=O)cc1F	> 100 µM	> 100 µM	> 100 µM	> 100 µM	> 100 µM	> 100 µM	> 100 µM	11.2 µM	> 100 µM	> 100 µM	> 100 µM	> 100 µM								
CC(C)(C)OC(=O)N[C@@H](Cc1cccc(-c2ccc(N3C[C@H](CO)OC3=O)cc2F)c1)C(=O)O	> 100 µM	> 100 µM	> 100 µM	> 100 µM	> 100 µM	> 100 µM	> 100 µM	> 100 µM	> 100 µM	> 100 µM	> 100 µM	> 100 µM								
CC(=O)N1CCN(CC#Cc2ccc(N3C[C@H](CO)OC3=O)cc2F)CC1	> 100 µM	> 100 µM	> 100 µM	> 100 µM	> 100 µM	> 100 µM	> 100 µM	> 100 µM	> 100 µM	> 100 µM	> 100 µM	> 100 µM								
COC(=O)c1cncc(-c2ccc(N3C[C@H](CO)OC3=O)cc2F)c1	12.1 µM	12.1 µM	83.2 µM	83.2 µM	> 100 µM	4.7 µM	2.7 µM	2.2 µM	> 100 µM	> 100 µM	32.9 µM	38.7 µM								
Cn1ncc(C#Cc2ccc(N3C[C@H](CO)OC3=O)cc2F)c1C(=O)O	88.2 µM	89.5 µM	61.3 µM	> 100 µM	> 100 µM	> 100 µM	> 100 µM	> 100 µM	> 100 µM	> 100 µM	> 100 µM	> 100 µM								
O=C1NCCN1CC#Cc1ccc(N2C[C@H](CO)OC2=O)cc1F	> 100 µM	> 100 µM	> 100 µM	> 100 µM	> 100 µM	> 100 µM	64.3 µM	39 µM	> 100 µM	> 100 µM	> 100 µM	> 100 µM								
O=C1O[C@@H](CO)CN1c1ccc(-c2ccc3ccncc3c2)c(F)c1	> 100 µM	> 100 µM	> 100 µM	> 100 µM	> 100 µM	> 100 µM	> 100 µM	> 100 µM	> 100 µM	> 100 µM	> 100 µM	0.1 µM								
